This is a sample that favours compounds with a hit; in the whole collection about 2.4% have one here.
MT1-MMP act inh = inhibitors of human MT1-MMP activation | GFP/RFP ratio change, % at 20 µM | HT1080 RFP-PRO-GFP cells, GFP/RFP ratio fluorescence, overnight; percent of plate control window, DMSO zero | actives 0.061% (n = 360,000) | AID 651647;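 active means GFP/RFP ratio change of at least 30% with cell ATP level not reduced by more than half and red fluorescence within 50% of control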
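Assay system: HT1080 RFP-PRO-GFP cells | Dosing: 20 µM single dose, 1% DMSO | Incubation: Cells overnight before dosing, compound overnight, 37 °C, 5% CO2 | Evaluation: GFP/RFP fluorescence ratio | Control set: DMSO-only wells and HT1080 RFP-L50D-GFP cell wells as references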
NRP1-CendR mod = alters CendR peptide binding to human NRP-1. O14786. FAM-RPARPAR peptide binding to NRP-1, fluorescence polarization. inhibition, % at 25 µM. actives 0.85% (n = 360,000). AID 602438;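 active means inhibition or corrected inhibition above about 18%, plus a signal ratio from 0.5 to 1.5, limit read from the data, passing the limit was not always enough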
Target sequence (O14786 whole entry, looked up): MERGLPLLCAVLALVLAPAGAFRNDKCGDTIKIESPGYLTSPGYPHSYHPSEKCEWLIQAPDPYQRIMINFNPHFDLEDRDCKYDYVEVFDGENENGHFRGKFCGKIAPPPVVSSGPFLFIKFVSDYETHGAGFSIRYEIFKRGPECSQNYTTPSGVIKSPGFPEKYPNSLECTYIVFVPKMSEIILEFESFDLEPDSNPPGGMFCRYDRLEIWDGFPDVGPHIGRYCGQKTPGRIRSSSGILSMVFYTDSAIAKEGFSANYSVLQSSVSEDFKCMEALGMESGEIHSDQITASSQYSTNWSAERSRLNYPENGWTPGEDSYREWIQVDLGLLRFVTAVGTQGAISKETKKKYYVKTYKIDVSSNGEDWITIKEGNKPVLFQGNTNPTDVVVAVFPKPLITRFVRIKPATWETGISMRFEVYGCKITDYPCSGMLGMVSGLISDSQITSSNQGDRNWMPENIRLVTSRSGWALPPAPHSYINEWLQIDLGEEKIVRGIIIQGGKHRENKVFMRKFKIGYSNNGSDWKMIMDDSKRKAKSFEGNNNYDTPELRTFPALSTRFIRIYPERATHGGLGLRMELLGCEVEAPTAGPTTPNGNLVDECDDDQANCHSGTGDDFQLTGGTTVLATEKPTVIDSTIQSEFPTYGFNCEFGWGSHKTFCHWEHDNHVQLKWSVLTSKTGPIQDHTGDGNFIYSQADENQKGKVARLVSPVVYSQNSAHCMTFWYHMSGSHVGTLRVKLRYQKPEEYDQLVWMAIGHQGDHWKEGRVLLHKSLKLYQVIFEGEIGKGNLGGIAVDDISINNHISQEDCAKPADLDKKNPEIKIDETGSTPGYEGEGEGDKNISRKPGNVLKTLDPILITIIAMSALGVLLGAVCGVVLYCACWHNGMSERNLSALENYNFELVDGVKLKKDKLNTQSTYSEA
Myeloid diff MLP = promotes myeloid progenitor differentiation. ER-HoxA9 myeloid progenitors, lysozyme-GFP differentiation, flow cytometry. calls only at 10 µM. actives 1% (n = 360,000);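 active means normalized GFP-positive differentiation at or above the plate's own cutoff, the solvent-only control mean plus 3 SD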;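 further: cells exposed to compound for four days before flow analysis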
MIN6 prolif-1 = inducers of beta-cell replication in MIN6 cells; MIN6 cells proliferation, ATPlite luminescence, 48 h; cells starved in 0.2% serum; 100% = growth in 10% serum; proliferation, % at 10 µM; actives 0.29% (n = 330,000); AID 2380;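 active means compounds whose signal lies at least 3.5 SD above the mean of all wells on their plate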
SENP1 FRET inh = inhibitors of human SENP1 SUMO protease catalytic domain; recombinant SENP1 catalytic domain, CyPet-SUMO1-YPet FRET cleavage; inhibition, % at 10 µM; actives 0.21% (n = 360,000); AID 624204;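 active means inhibition at least 30% at 10 µM, raw YFP signal under a set limit, fluorescence ratio 0.5 to 1.5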
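Test system: human SENP1 catalytic domain; medium: Tris pH 8 buffer plus EDTA, NaCl, BME, BSA, NP40, catalase; incubation: 50 min reaction at room temperature; technique: FRET, CFP and YFP emission; controls: no-enzyme low control and enzyme-plus-DMSO high control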
DAGLB inhibitor = blocks human DAGLB lipase activity | Q8NCG7 | HEK293T DAGLB membrane lysate, EnzChek fluorogenic substrate | inhibition, % at 5.17 µM | actives 0.059% (n = 340,000) | AID 504411; in the data active means inhibition above about 34%
MIN6 prolif-2 = MIN6 beta-cell replication induction, confirmed | shares compounds with MIN6 prolif-1 | MIN6 beta-cell proliferation, ATPlite luminescence, 48 h; cells kept in 0.2% serum; scaled between 0.2% and 10% serum | proliferation increase, % at 50 µM | 920 tested, under 10 active | AID 463095;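 active means proliferation increase above 40% at any of the four tested concentrations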
A number is an active result; i = inactive; ? = inconclusive; nt = not tested or not shown.

SMILES	MT1-MMP act inh	NRP1-CendR mod	Myeloid diff MLP	MIN6 prolif-1	SENP1 FRET inh	DAGLB inhibitor	MIN6 prolif-2
O=S(=O)(c1ccc(Cl)c(C(F)(F)F)c1)N1CCN(c2ccccn2)CC1	i	i	i	i	i	i	nt
Cc1ccc(-c2csc3ncn(CC(=O)NCC(c4ccco4)N4CCCC4)c(=O)c23)cc1 (stereo unspecified)	i	i	i	i	i	i	nt
CC1CCN(CCOc2ccccc2-c2ccccc2)CC1	i	i	i	0.0	i	i	i
COC(=O)c1ccccc1NC(=O)c1cc(-c2ccc(C)cc2)on1	i	i	i	8.3	i	i	i
COc1ccc(CC(=O)NCCS(=O)(=O)N2CCN(c3ccccc3)CC2)cc1	i	i	i	11	i	i	i
Cc1cccn2c(=O)c3cc(C(=O)NCCc4ccccc4)sc3nc12	i	i	i	7.4	i	i	i
CC(=O)c1ccc(Nc2nc(=O)c3cccnc3s2)cc1	i	i	i	i	i	i	nt
O=C(COc1cccc(C(F)(F)F)c1)Nc1ccc(S(=O)(=O)N2CCCCC2)cc1	i	i	i	i	i	i	nt
Cc1ccc(F)cc1C(=O)N1CCOCC1c1cc(C(=O)NCc2ccccc2)no1 (stereo unspecified)	i	i	i	nt	i	nt	nt
COc1ccccc1N1CCN(C(=O)C(C)NC(=O)c2ccco2)CC1 (stereo unspecified)	i	i	i	i	i	i	nt
O=C(Nc1ccc(Cl)c(Cl)c1)OCc1cncs1	i	i	i	i	i	i	nt
O=c1[nH]c(CSc2nc3ccccc3s2)nc2ccccc12	i	i	i	i	i	i	nt
CCCCOC(=O)CSc1nc2c(c(=O)[nH]c(=O)n2C)n1C/C=C(\C)Cl	nt	i	i	5.4	i	i	i
COc1cc2c(cc1OC)C(Nn1cnnc1)=NC1(CCCC1)C2	i	i	i	5.2	i	i	i
CC1(C)CN2C(=O)c3ccccc3C2(C)S1 (stereo unspecified)	i	i	i	8.0	i	i	i
COc1ccc(C(=O)NNC(=O)c2cccc(S(=O)(=O)N3CCOCC3)c2)cc1	i	i	i	i	i	i	nt
COc1cc(CNc2ncnc3c2ncn3[C@H]2CN(Cc3cc(OC)c(OC)c(OC)c3)C[C@@H](CO)O2)cc(OC)c1OC	i	i	i	nt	i	nt	nt
COc1ccccc1N(C(=O)c1ccco1)C(C(=O)NC1CCCC1)c1cccs1 (stereo unspecified)	i	i	nt	0.0	i	i	i
CC(C)c1nc(SCC(=O)c2c[nH]c3ccccc23)n[nH]1	i	i	i	i	i	i	nt
Cn1c2ccccc2n2c(=O)c(Cl)c(-c3ccccc3)c(C#N)c12	i	i	i	7.9	i	i	i
CC(C)c1nc(CN2CCCCC2)cc(=O)[nH]1	i	i	i	8.9	i	nt	i
Cc1noc(C)c1NC(=O)N(C)C[C@H]1Oc2c(NS(=O)(=O)c3cn(C)cn3)cccc2C(=O)N([C@H](C)CO)C[C@@H]1C	i	i	i	i	i	i	nt
O=C(O)c1cccc(N2C(=O)c3cccc4cccc(c34)C2=O)c1	i	i	i	i	i	i	nt
CCC(=O)N1CCc2cc(S(=O)(=O)CCC(=O)Nc3cccc(F)c3)ccc21	i	i	i	8.9	i	i	i
CNC(=S)N(CCc1c(C)[nH]c2ccc(C)cc12)Cc1cccnc1	i	i	i	13	i	i	i
SMILES	MT1-MMP act inh	NRP1-CendR mod	Myeloid diff MLP	MIN6 prolif-1	SENP1 FRET inh	DAGLB inhibitor	MIN6 prolif-2
CN1CCN(CC(O)COC(c2ccccc2)c2ccccc2)CC1 (stereo unspecified)	i	i	i	8.2	i	nt	i
O=C(Nc1ccc(Br)cc1)C1CC(O)CN1C(=O)OCc1ccccc1 (stereo unspecified)	i	i	nt	11	i	i	i
Cc1cc(S(=O)(=O)N2CCCCC2)c(C)s1	i	i	i	i	i	i	nt
Cc1cccc(NC(=S)N(CCc2nc3cc(C)c(C)cc3[nH]2)Cc2cccnc2)c1	i	i	i	4.8	i	i	i
COc1ccccc1N(C(=O)c1snc(C(N)=O)c1N)C(C(=O)NC1CCCCC1)c1cccc(OC)c1OC (stereo unspecified)	i	i	nt	25	i	i	i
CC(C)CCNC(=O)c1ccc(-c2ccccc2)cc1	nt	nt	nt	i	nt	nt	nt
O=C(c1cc2c(s1)-c1ccccc1OC2)N1CCN(c2ccccc2)CC1	i	i	i	i	i	i	nt
CCc1ccc(NC(=O)Cn2cccc2)cc1	i	i	i	i	i	i	nt
CCOC(=O)c1c(C)[nH]c(C)c1C(=O)CSc1nnnn1-c1ccccc1	i	i	i	5.5	i	i	i
Cc1nn(S(=O)(=O)c2ccc(Cl)cc2)c(C)c1Sc1ccc([N+](=O)[O-])cc1	i	i	i	nt	i	i	nt
CC(=O)Nc1ccc(S(=O)(=O)N(Cc2ccccc2)c2ccccc2F)cc1	i	i	nt	i	i	i	nt
Cc1noc(C)c1COc1ccccc1C(=O)Nc1cccc(S(=O)(=O)N(C)C)c1	i	i	i	14	i	i	i
CC(=O)Nc1cccc(C(=O)OCC(=O)N2CCN(C(=O)COC(=O)c3cccc(NC(C)=O)c3)CC2)c1	i	i	i	nt	i	i	nt
CCOC(=O)C(CC)Sc1nc2c(c(=O)[nH]c(=O)n2C)n1C/C=C(/C)Cl (stereo unspecified)	i	i	i	5.4	i	i	i
COc1ccccc1Nc1ccncc1[N+](=O)[O-]	i	i	i	8.1	i	i	i
Cn1cccc1/C=C1\SC(=Nc2ccccc2)NC1=O	i	i	?	i	i	i	nt
O=C(Nc1cccc2ccccc12)NC1Cc2ccccc2C1	i	i	i	i	i	nt	nt
CCOC(=O)c1c(C)[nH]c(C)c1S(=O)(=O)N1CCN(c2cccc(C)c2)C(C)C1 (stereo unspecified)	i	i	i	i	i	i	nt
CCN1/C(=C2/OC(=S)N(C)C2=O)Sc2ccccc21	i	i	i	nt	i	i	nt
COCCN(Cc1cc2ccc(C)cc2[nH]c1=O)S(=O)(=O)c1ccccc1	i	i	i	9.1	i	i	i
N#Cc1nc(-c2ccco2)oc1NCc1ccccc1Cl	i	i	i	4.6	i	nt	i
Nc1ncnc(N2CCc3ccccc32)c1[N+](=O)[O-]	i	i	i	20	i	i	i
CCC(C(=O)NC(C)(C)C)n1c(-c2cccc(NC(C)=O)c2)nc2ccccc21 (stereo unspecified)	i	i	i	nt	i	nt	nt
COC(=O)c1ccccc1NS(=O)(=O)c1ccc(F)cc1	i	i	i	i	i	i	nt
